Assay results as given in ChEMBL document CHEMBL1275265, “Synthesis and biological evaluation of N-antipyrine-4-substituted amino-3-chloromaleimide derivatives” (Eur J Med Chem, 2010).
Calls of active or inactive are those of the source.

Key:
Pseudomonas aeruginosa = assay: Antibacterial activity against Pseudomonas aeruginosa ATCC 27853 at < 100 ug/mL by agar dilution method; assay type: functional, organism-based
Method in brief: (§1)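 Agar dilution on 1 mL Mueller-Hinton agar slants. Compounds were serially two-fold diluted in DMSO (final DMSO ≤2%) to give 10–100 µg/mL in the medium. Bacteria were grown on MHA at 35 °C for 24 h, suspended in 0.86% saline at 1.5 × 10^8 cell/mL (0.5 McFarland), and 1 µL was added per slant. Slants were incubated at 35 °C. Drug-free blank included; each assay run three times; MIC recorded.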

Proteus mirabilis = assay: Antibacterial activity against Proteus mirabilis ATCC 25933 at < 100 ug/mL by agar dilution method; assay type: functional, organism-based; method in brief: as §1
Staphylococcus aureus = assay: Antibacterial activity against Staphylococcus aureus ATCC 6538P at < 100 ug/mL by agar dilution method; assay type: functional, organism-based; method in brief: as §1
Bacillus cereus = assay: Antibacterial activity against Bacillus cereus ATCC 14579 at < 100 ug/mL by agar dilution method; assay type: functional; method in brief: as §1
Bacillus subtilis = assay: Antibacterial activity against Bacillus subtilis ATCC 23858 at < 100 ug/mL by agar dilution method; assay type: functional, organism-based; method in brief: as §1
Streptococcus agalactiae = assay: Antibacterial activity against Streptococcus agalactiae ATCC 13813 at < 100 ug/mL by agar dilution method; assay type: functional; method in brief: as §1
Enterobacter cloacae = assay: Antibacterial activity against Enterobacter cloacae ATCC 35030 at < 100 ug/mL by agar dilution method; assay type: functional, organism-based; method in brief: as §1
Salmonella typhimurium = assay: Antibacterial activity against Salmonella Typhimurium ATCC 14028 at < 100 ug/mL by agar dilution method; assay type: functional, organism-based; settings: Salmonella enterica subsp. enterica serovar Typhimurium; method in brief: as §1
[1] = Toxicity in Artemia salina assessed as mortality after 24 hrs; assay type: organism-based; settings: in vivo
Method in brief: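 Artemia salina hatched at pH 9.0 (Na2CO3), 25 °C, strong aeration, continuous light (2000 Lux). Phototropic nauplii were collected about 12 h after hatching, and groups of 10 were exposed per well to various compound concentrations for 24 h. Survivors were counted and % deaths calculated.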

Mus musculus [2] = assay: Antinociceptive activity in Swiss mouse assessed as inhibition of acetic acid-induced writhing at 10 mg/kg, ip administered 30 mins before acetic acid challenge measured after 20 mins relative to control; assay type: functional; settings: route intraperitoneal
Method in brief: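 Mice were given 10 mg/kg i.p. in Tween 80/0.9% NaCl (Tween ≤5%) 30 min before i.p. 0.6% acetic acid, at 20–22 °C. Abdominal constrictions plus hind-limb stretching were counted cumulatively over 20 min in individual funnels. Groups of six, randomized and blinded. Inhibition was calculated versus vehicle controls (10 ml/kg i.p.); ANOVA with Dunnett's test.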

[3] = system: Staphylococcus saprophyticus; assay: Antibacterial activity against Staphylococcus saprophyticus ATCC 35552 at < 100 ug/mL by agar dilution method; assay type: functional, organism-based; method in brief: as §1
Escherichia coli = assay: Antibacterial activity against Escherichia coli ATCC 11775 at < 100 ug/mL by agar dilution method; assay type: functional, organism-based; method in brief: as §1
Mus musculus [4] = assay: Antinociceptive activity in Swiss mouse assessed as inhibition of acetic acid-induced abdominal contraction at 0.1 to 100 mg/kg, ip administered 30 mins before acetic acid challenge measured after 20 mins relative to control; assay type: functional, Abdominal cavity; settings: dose mg/kg 0.1-100; route intraperitoneal
Method in brief: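 Writhing dose-response in mice: compounds at 0.1–10 mg/kg and standard drugs at 10–100 mg/kg, i.p. in Tween 80/saline, 30 min before i.p. 0.6% acetic acid. Constrictions and stretches were counted for 20 min at 20–22 °C, with six to eight animals per group. ID50 (dose halving the response versus control) was given as geometric mean with 95% confidence limits.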

COc1cc(NC2=C(Cl)C(=O)N(c3c(C)n(C)n(-c4ccccc4)c3=O)C2=O)cc(OC)c1
inactive: Activity (Pseudomonas aeruginosa) | Activity (Proteus mirabilis) | Activity (Staphylococcus aureus) | Activity (Bacillus cereus) | Activity (Bacillus subtilis) | Activity (Streptococcus agalactiae) | Activity (Enterobacter cloacae) | Activity (Salmonella typhimurium) | Activity [3] | Activity (Escherichia coli)
72%: inhibition in vivo at 10 mg/kg (Mus musculus [2])
249 µg/mL: LC50 at 24 h [1]

Cc1cccc(NC2=C(Cl)C(=O)N(c3c(C)n(C)n(-c4ccccc4)c3=O)C2=O)c1
49.7%: inhibition in vivo at 10 mg/kg (Mus musculus [2])
inactive: Activity (Pseudomonas aeruginosa) | Activity (Proteus mirabilis) | Activity (Staphylococcus aureus) | Activity (Bacillus cereus) | Activity (Bacillus subtilis) | Activity (Streptococcus agalactiae) | Activity (Enterobacter cloacae) | Activity (Salmonella typhimurium) | Activity [3] | Activity (Escherichia coli)
90.5 µg/mL: LC50 at 24 h [1]

Cc1c(N2C(=O)C(Cl)=C(Nc3cccc(C(=O)O)c3)C2=O)c(=O)n(-c2ccccc2)n1C
> 1000 µg/mL: LC50 at 24 h [1]
inactive: Activity (Pseudomonas aeruginosa) | Activity (Proteus mirabilis) | Activity (Staphylococcus aureus) | Activity (Bacillus cereus) | Activity (Bacillus subtilis) | Activity (Streptococcus agalactiae) | Activity (Enterobacter cloacae) | Activity (Salmonella typhimurium) | Activity [3] | Activity (Escherichia coli)
33.9%: inhibition in vivo at 10 mg/kg (Mus musculus [2])

COc1cccc(NC2=C(Cl)C(=O)N(c3c(C)n(C)n(-c4ccccc4)c3=O)C2=O)c1
56.7%: inhibition in vivo at 10 mg/kg (Mus musculus [2])
inactive: Activity (Pseudomonas aeruginosa) | Activity (Proteus mirabilis) | Activity (Staphylococcus aureus) | Activity (Bacillus cereus) | Activity (Bacillus subtilis) | Activity (Streptococcus agalactiae) | Activity (Enterobacter cloacae) | Activity (Salmonella typhimurium) | Activity [3] | Activity (Escherichia coli)
> 1000 µg/mL: LC50 at 24 h [1]

Cc1c(N2C(=O)C(Cl)=C(N3CCCCC3)C2=O)c(=O)n(-c2ccccc2)n1C
inactive: Activity (Pseudomonas aeruginosa) | Activity (Proteus mirabilis) | Activity (Staphylococcus aureus) | Activity (Bacillus cereus) | Activity (Bacillus subtilis) | Activity (Streptococcus agalactiae) | Activity (Enterobacter cloacae) | Activity (Salmonella typhimurium) | Activity [3] | Activity (Escherichia coli)
84.6%: inhibition in vivo at 10 mg/kg (Mus musculus [2])
> 1000 µg/mL: LC50 at 24 h [1]

Cc1c(N2C(=O)C(Cl)=C(Nc3cccc([N+](=O)[O-])c3)C2=O)c(=O)n(-c2ccccc2)n1C
29.5%: inhibition in vivo at 10 mg/kg (Mus musculus [2])
> 1000 µg/mL: LC50 at 24 h [1]
inactive: Activity (Pseudomonas aeruginosa) | Activity (Proteus mirabilis) | Activity (Staphylococcus aureus) | Activity (Bacillus cereus) | Activity (Bacillus subtilis) | Activity (Streptococcus agalactiae) | Activity (Enterobacter cloacae) | Activity (Salmonella typhimurium) | Activity [3] | Activity (Escherichia coli)

Cc1c(N2C(=O)C(Cl)=C(N3CCN(c4ccccn4)CC3)C2=O)c(=O)n(-c2ccccc2)n1C
inactive: Activity (Pseudomonas aeruginosa) | Activity (Proteus mirabilis) | Activity (Staphylococcus aureus) | Activity (Bacillus cereus) | Activity (Bacillus subtilis) | Activity (Streptococcus agalactiae) | Activity (Enterobacter cloacae) | Activity (Salmonella typhimurium) | Activity [3] | Activity (Escherichia coli)
> 1000 µg/mL: LC50 at 24 h [1]
77.7%: inhibition in vivo at 10 mg/kg (Mus musculus [2])

Cc1c(N2C(=O)C(Cl)=C(Nc3ccc(C(=O)O)cc3)C2=O)c(=O)n(-c2ccccc2)n1C
> 1000 µg/mL: LC50 at 24 h [1]
inactive: Activity (Pseudomonas aeruginosa) | Activity (Proteus mirabilis) | Activity (Staphylococcus aureus) | Activity (Bacillus cereus) | Activity (Bacillus subtilis) | Activity (Streptococcus agalactiae) | Activity (Enterobacter cloacae) | Activity (Salmonella typhimurium) | Activity [3] | Activity (Escherichia coli)
63.6%: inhibition in vivo at 10 mg/kg (Mus musculus [2])

Cc1c(N2C(=O)C(Cl)=C(c3ccc[nH]3)C2=O)c(=O)n(-c2ccccc2)n1C
> 1000 µg/mL: LC50 at 24 h [1]
inactive: Activity (Pseudomonas aeruginosa) | Activity (Proteus mirabilis) | Activity (Staphylococcus aureus) | Activity (Bacillus cereus) | Activity (Bacillus subtilis) | Activity (Streptococcus agalactiae) | Activity (Enterobacter cloacae) | Activity (Salmonella typhimurium) | Activity [3] | Activity (Escherichia coli)
23.3%: inhibition in vivo at 10 mg/kg (Mus musculus [2])

COc1ccc(NC2=C(Cl)C(=O)N(c3c(C)n(C)n(-c4ccccc4)c3=O)C2=O)cc1
inactive: Activity (Pseudomonas aeruginosa) | Activity (Proteus mirabilis) | Activity (Staphylococcus aureus) | Activity (Bacillus cereus) | Activity (Bacillus subtilis) | Activity (Streptococcus agalactiae) | Activity (Enterobacter cloacae) | Activity (Salmonella typhimurium) | Activity [3] | Activity (Escherichia coli)
> 1000 µg/mL: LC50 at 24 h [1]
31.2%: inhibition in vivo at 10 mg/kg (Mus musculus [2])

Cc1cc(C)cc(NC2=C(Cl)C(=O)N(c3c(C)n(C)n(-c4ccccc4)c3=O)C2=O)c1
68.4%: inhibition in vivo at 10 mg/kg (Mus musculus [2])
inactive: Activity (Pseudomonas aeruginosa) | Activity (Proteus mirabilis) | Activity (Staphylococcus aureus) | Activity (Bacillus cereus) | Activity (Bacillus subtilis) | Activity (Streptococcus agalactiae) | Activity (Enterobacter cloacae) | Activity (Salmonella typhimurium) | Activity [3] | Activity (Escherichia coli)
> 1000 µg/mL: LC50 at 24 h [1]

Cc1c(N2C(=O)C(Cl)=C(NCCc3ccccc3)C2=O)c(=O)n(-c2ccccc2)n1C
inactive: Activity (Pseudomonas aeruginosa) | Activity (Proteus mirabilis) | Activity (Staphylococcus aureus) | Activity (Bacillus cereus) | Activity (Bacillus subtilis) | Activity (Streptococcus agalactiae) | Activity (Enterobacter cloacae) | Activity (Salmonella typhimurium) | Activity [3] | Activity (Escherichia coli)
> 1000 µg/mL: LC50 at 24 h [1]
81.8%: inhibition in vivo at 10 mg/kg (Mus musculus [2])

Cc1c(N2C(=O)C(Cl)=C(Nc3cccc(Cl)c3)C2=O)c(=O)n(-c2ccccc2)n1C
86.2 µg/mL: LC50 at 24 h [1]
38.9%: inhibition in vivo at 10 mg/kg (Mus musculus [2])
inactive: Activity (Pseudomonas aeruginosa) | Activity (Proteus mirabilis) | Activity (Staphylococcus aureus) | Activity (Bacillus cereus) | Activity (Bacillus subtilis) | Activity (Streptococcus agalactiae) | Activity (Enterobacter cloacae) | Activity (Salmonella typhimurium) | Activity [3] | Activity (Escherichia coli)

Cc1c(N(C)CS(=O)(=O)[O-])c(=O)n(-c2ccccc2)n1C.[Na+] [DIPYRONE SODIUM]
33%: inhibition in vivo at 10 mg/kg (Mus musculus [2])
54%: inhibition (INH) (Mus musculus [4])

Cc1ccc(NC2=C(Cl)C(=O)N(c3c(C)n(C)n(-c4ccccc4)c3=O)C2=O)cc1
33.6%: inhibition in vivo at 10 mg/kg (Mus musculus [2])
> 1000 µg/mL: LC50 at 24 h [1]
inactive: Activity (Pseudomonas aeruginosa) | Activity (Proteus mirabilis) | Activity (Staphylococcus aureus) | Activity (Bacillus cereus) | Activity (Bacillus subtilis) | Activity (Streptococcus agalactiae) | Activity (Enterobacter cloacae) | Activity (Salmonella typhimurium) | Activity [3] | Activity (Escherichia coli)
